In the array DNA melting data of Ke et al. (doi:10.1101/2024.01.08.574731):

Legend:
[1] = melting temperature; fluorescence melt of hairpins on a sequencing array, two-state fit, raised by 9.35 °C to match UV melts; conditions: sodium 0.088 M
How it was run: (§1)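 Melting temperature and folding enthalpy were obtained by bootstrapped two-state fitting. Fits used Cy3 fluorescence of library hairpins with annealed Cy3 and quencher oligos on a sequenced MiSeq flow cell, imaged in 50 mM Na-HEPES pH 8.0, 25 mM NaCl in 2.5 °C steps up to 60 °C and normalised to pre-quench Cy3 and control constructs. Four replicates were combined by inverse-variance weighting, and fitted temperatures were raised by 9.35 °C to match UV melts.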

[2] = folding enthalpy; higher = less favourable; fluorescence melt of hairpins on a sequencing array, two-state fit; conditions: sodium 0.088 M
How it was run: as §1

Sequence | Tm [1] | folding enthalpy [2]
GGAAGAGGAAACTCCTCC (((.(((....))).))) | 28 °C | -13.9 kcal/mol
GATGCGGGAAACTGCGTC ((.((.(....).)).)) | 44.2 °C | -21.1 kcal/mol
GGCGTCGAAAGACATGCC ((((((....)))..))) | 53 °C | -23.1 kcal/mol
GCTATTCCGAAAGGAAGC (((..(((....)))))) | 32.9 °C | -14.7 kcal/mol
GATCCTAAGAAGGATC ((((((....)))))) | 48 °C | -35.3 kcal/mol
GATCAGAGTCTGATC ((((((...)))))) | 47.4 °C | -39.1 kcal/mol
GATCGCCCGCGCGATC ((((((....)))))) | 66.3 °C | -30.6 kcal/mol
CGCCCGGAAACGGATGCG ((((((....)))..))) | 48.4 °C | -25 kcal/mol
GCGTCCGCGAAAGCGCGC (((..(((....)))))) | 53.5 °C | -16.9 kcal/mol
GATCGTCGGTACGATC ((((((....)))))) | 53.8 °C | -27.3 kcal/mol
GAAGGTGGAAACGTCTTC ((((..(....)..)))) | 36.2 °C | -33 kcal/mol
GCTAACGAAAGTTTAGC ((((((....))).))) | 46.9 °C | -24.2 kcal/mol
GCATTGCCGAAAGGCTGC (((..(((....)))))) | 46.5 °C | -14.8 kcal/mol
GGCACCGAAAGGTACGCC ((((((....)))..))) | 51.4 °C | -27.3 kcal/mol
GCGATGGGAAACCATCAC (.(((((....))))).) | 43.1 °C | -15.9 kcal/mol
GATCCCCCGTGGGATC ((((((....)))))) | 60.5 °C | -36.7 kcal/mol
GGGCATGGAAACATGCTC (.(((((....))))).) | 55.4 °C | -30.1 kcal/mol
GGGAACGGAAACGCTCCC ((((.((....)).)))) | 52.1 °C | -36.6 kcal/mol
GTTCGTCGAAAGACAAAC (((.(((....))).))) | 41.2 °C | -16.6 kcal/mol
GTGCTTTCGAAAGAACAC (((..(((....)))))) | 36.7 °C | -19.8 kcal/mol
GATCGTTCAGACGATC ((((((....)))))) | 55.6 °C | -38.9 kcal/mol
GCCAAGGGAAACCTTGGC (((((((....))))))) | 68.8 °C | -37.5 kcal/mol
GCTAAGCGAAAGCCTTGC ((.(.((....)).).)) | 34.6 °C | -13.1 kcal/mol

Sequence | Tm [1] | folding enthalpy [2]
GGAAGAACGAAAGTTTCC (((..(((....)))))) | 33 °C | -14.9 kcal/mol
GCTTCCGGAAACGGGAGC (((.(((....))).))) | 59.5 °C | -40.1 kcal/mol
GGTCACTCGAAAGAGACC (((..(((....)))))) | 40.8 °C | -24.1 kcal/mol
GTCGGCGAAAGCCTTGAC ((((((....)))..))) | 40.5 °C | -13 kcal/mol
GATCTGGCACAGATC ((((((...)))))) | 58.4 °C | -38.8 kcal/mol
GACCGTGGAAACACGACC (..((((....))))..) | 28 °C | -10.8 kcal/mol
CGTACGGAAACGTCACG ((((((....))).))) | 38.4 °C | -22.6 kcal/mol
GCCAGCGAAAGCTAAGGC ((((((....)))..))) | 53.7 °C | -21.2 kcal/mol
GCCGTATCGAAAGATGGC (((..(((....)))))) | 47.4 °C | -9.59 kcal/mol
GCCACGCGAAAGCATTGC ((.(.((....)).).)) | 28.7 °C | -11.6 kcal/mol
GCACGCGAAAGCGTATGC ((((((....)))..))) | 50.9 °C | -13.3 kcal/mol
GGACGTGCGAAAGCATCC (((..(((....)))))) | 30.6 °C | -9.73 kcal/mol
GTTCGCTCGAAAGAGAAC (((..(((....)))))) | 37.5 °C | -19.8 kcal/mol
GATCGTTTGTACGATC ((((((....)))))) | 56 °C | -37.3 kcal/mol
GGCAAGGAAACTTGCC ((((((....)))))) | 64.7 °C | -37 kcal/mol
GAGCCCGAAAGGGCACTC ((((((....)))..))) | 62.2 °C | -11 kcal/mol
GTATGCGAAAGCAGATAC ((((((....)))..))) | 36.7 °C | -12.9 kcal/mol
GCGGGTGGAAACGTCCGC ((((..(....)..)))) | 53 °C | -32 kcal/mol
GTCATGGGAAACCGTGAC ((((.((....)).)))) | 52.9 °C | -42.3 kcal/mol
GATCCCCGAAAGGGATC (((.(((....)))))) | 56.2 °C | -29.8 kcal/mol
GGGATTTCGAAAGAACCC (((..(((....)))))) | 30.3 °C | -22.6 kcal/mol
GGGGCGGCGAAAGCCCCC (((..(((....)))))) | 64 °C | -16.6 kcal/mol
GATCACGAAAGTGCTATC ((((((....)))..))) | 26.1 °C | -12.1 kcal/mol

Sequence | Tm [1] | folding enthalpy [2]
GACACCGAAAGGTGCGTC ((((((....)))..))) | 45.7 °C | -10.2 kcal/mol
GATCCACGGATGGATC ((((((....)))))) | 48.6 °C | -32.4 kcal/mol
GCTTCGGAAACGAAGC ((((((....)))))) | 67.8 °C | -36.3 kcal/mol
GTGTCCGAAAGGACCCAC ((((((....)))..))) | 38.5 °C | -8.57 kcal/mol
GTTGCGGGAAACTGCAAC (((((.(....).))))) | 56.2 °C | -38.5 kcal/mol
GATCATCGACATGATC ((((((....)))))) | 44.8 °C | -30.4 kcal/mol
GCGGTACACCGC ((((....)))) | 59.1 °C | -40.4 kcal/mol
GTGTTCGAAAGAATCAC ((((((....))).))) | 41.5 °C | -28.2 kcal/mol
GCTTTCGAAAGAAAAGC ((((((....))).))) | 46.6 °C | -31.3 kcal/mol
GATCCGCTGCGGATC ((((((...)))))) | 57.5 °C | -48.3 kcal/mol
GACCGGGGAAACTCGGTC (((((.(....).))))) | 56.3 °C | -50.3 kcal/mol
GTCGCGCGAAAGCGGAC (((.(((....)))))) | 56.5 °C | -15.4 kcal/mol
GCGATGTCTCGC ((((....)))) | 48.6 °C | -19.6 kcal/mol
GTCAACGAAAGTTCAGAC ((((((....)))..))) | 28.3 °C | -11.4 kcal/mol
GGGTTTTCGAAAGAACCC (((..(((....)))))) | 43.6 °C | -31.8 kcal/mol
GGCTTTTCGAAAGAAGCC (((..(((....)))))) | 45.6 °C | -33.7 kcal/mol
GCCAGAACGAAAGTTGGC (((..(((....)))))) | 49.8 °C | -35.8 kcal/mol
GTGCTGAAAAGCAC (((((....))))) | 66 °C | -28.1 kcal/mol
GTATGTCGAAAGACTAC (((.(((....)))))) | 41.3 °C | -19.2 kcal/mol
GCATAGCGAAAGCTTAGC ((..(((....)))..)) | 41.6 °C | -16.2 kcal/mol
GATCTTAAGTAAGATC ((((((....)))))) | 42.8 °C | -25.5 kcal/mol
GACACAACGAAAGTTGTC (((..(((....)))))) | 38.7 °C | -9.73 kcal/mol
GTTTCCGAAAGGATAAC ((((((....))).))) | 37.6 °C | -19.8 kcal/mol

Sequence | Tm [1] | folding enthalpy [2]
GTTTTTCCGAAAGGAAAC (((..(((....)))))) | 35.1 °C | -13.4 kcal/mol
GATAACCGAAAGGTGATC (((.(((....))).))) | 47.8 °C | -27.9 kcal/mol
GTTGTAGGAAACTGCAAC ((((.((....)).)))) | 46.9 °C | -17.8 kcal/mol
GCACCTGGAAACAGGCGC ((.((((....)))).)) | 53.5 °C | -46.8 kcal/mol
GTGTCAGGAAACTGATAC ((.((((....)))).)) | 45.8 °C | -29.4 kcal/mol
GTCGGCGGAAACGTCGAC ((((.((....)).)))) | 62 °C | -51.5 kcal/mol
GAGACCGAAAGGTATCTC ((((((....)))..))) | 53 °C | -24 kcal/mol
GTTGCCGAAAGGCAAAAC ((((((....)))..))) | 42.5 °C | -9.67 kcal/mol
GGAAGCGAAAGCTGATCC ((((((....)))..))) | 36.9 °C | -12.4 kcal/mol
GCGGTCGGCCGC ((((....)))) | 60.1 °C | -24.2 kcal/mol
GCAGTTGAAAAACTGC ((((((....)))))) | 58.9 °C | -37.8 kcal/mol
GGGAGCGAAAGCTGCCC ((((((....))).))) | 60.5 °C | -15.1 kcal/mol
GTAAACGGAAACGTTTGC (.(((((....))))).) | 48.5 °C | -26.1 kcal/mol
GATCCCTAAAGGGATC ((((((....)))))) | 60.6 °C | -36.5 kcal/mol
GCTTTGCGAAAGCAGAGC (((.(((....))).))) | 56.5 °C | -43.8 kcal/mol
GAACATCCGAAAGGATTC (((..(((....)))))) | 26.3 °C | -11.7 kcal/mol
GGCACTCGAAAGAGAGCC (((.(((....))).))) | 59 °C | -46.2 kcal/mol
GCGTCGCGAAAGCGTAGC ((..(((....)))..)) | 58.6 °C | -20.8 kcal/mol
GCGGTGCGAAAGCGCGGC ((.(.((....)).).)) | 64.5 °C | -25 kcal/mol
CGCACGGAAACGTAGGCG ((((((....)))..))) | 46.3 °C | -30.6 kcal/mol
GATGTAGGAAACTGCATC ((((.((....)).)))) | 45 °C | -34.6 kcal/mol
GTACGCGAAAGCGCATAC ((((((....)))..))) | 22.5 °C | -5.57 kcal/mol
GTCCCCGAAAGGGTGGAC ((((((....)))..))) | 48.9 °C | -14.8 kcal/mol
